Measured values published in ChEMBL document CHEMBL1146581, “Induction of apoptosis by xanthones from mangosteen in human leukemia cell lines” (J Nat Prod, 2003).
Active and inactive are the calls of the source. The rule behind the calls is not given here.

Columns and labels:
[1] = tested on: HL-60; experiment: Cytotoxicity against human HL60 cells assessed as cell viability after 72 hrs by Trypan blue exclusion test; format: functional, cell-based; conditions: HL-60, 72 h
In short: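 HL60 (RIKEN Cell Bank) in RPMI-1640 with 10% heat-inactivated FBS, seeded at 1 × 10^5/mL. Exposed for 72 h to 5–40 µM compound added in DMSO (final 0.1% v/v). Viable cells counted by trypan blue dye exclusion. IC50 read from concentration–growth curves. Means ± SD of three experiments.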

[2] = tested on: K562; experiment: Cytotoxicity against human K562 cells assessed as cell viability at 10 uM after 72 hrs by Trypan blue exclusion test; format: functional, cell-based
In short: (§1)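 Leukemia lines (RIKEN Cell Bank) grown in RPMI-1640 with 10% heat-inactivated FBS. Growth curves were followed at 1, 2, 5 and 10 µM compound delivered in DMSO (final 0.1% v/v), with untreated controls. Viable cell number counted by trypan blue dye exclusion in a counting chamber.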

[3] = tested on: NB-4; experiment: Cytotoxicity against human NB4 cells assessed as cell viability at 10 uM after 72 hrs by Trypan blue exclusion test; format: functional, cell-based; in short: as §1
[4] = tested on: U-937; experiment: Cytotoxicity against human U937 cells assessed as cell viability at 10 uM after 72 hrs by Trypan blue exclusion test; format: functional, cell-based; in short: as §1
[5] = tested on: K562; experiment: Cytotoxicity against human K562 cells assessed as cell viability at 5 uM after 72 hrs by Trypan blue exclusion test; format: functional, cell-based; in short: as §1
[6] = tested on: NB-4; experiment: Cytotoxicity against human NB4 cells assessed as cell viability at 5 uM after 72 hrs by Trypan blue exclusion test; format: functional, cell-based; in short: as §1
[7] = tested on: U-937; experiment: Cytotoxicity against human U937 cells assessed as cell viability at 5 uM after 72 hrs by Trypan blue exclusion test; format: functional, cell-based; in short: as §1
[8] = tested on: PBMC; experiment: Cytotoxicity against concanavalin A-stimulated human PBMC cells at 10 uM after 72 hrs by Trypan blue exclusion test; format: cell-based
In short: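 Lymphocytes from healthy donors in RPMI-1640 with 10% heat-inactivated FBS, stimulated with concanavalin-A (75 µg/mL) for 48 h, then exposed to compound in DMSO (final 0.1% v/v). Viable cells counted by trypan blue dye exclusion in a counting chamber.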

[9] = tested on: HL-60; experiment: Induction of apoptosis in human HL60 cells assessed as nuclear condensation and fragmentation at 10 uM after 24 hrs using Hoechst stain by fluorescence microscopy; format: functional, cell-based
In short: (§2)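 Cells treated 24 h at 10 µM. Hoechst 33342 was added to the medium at 5 µg/mL for 30 min. Cells were then washed in PBS and nuclear condensation/fragmentation was scored by fluorescence microscopy (×400).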

[10] = tested on: K562; experiment: Induction of apoptosis in human K562 cells assessed as nuclear condensation and fragmentation at 10 uM after 24 hrs using Hoechst stain by fluorescence microscopy; format: functional, cell-based; in short: as §2
[11] = tested on: NB-4; experiment: Induction of apoptosis in human NB4 cells assessed as nuclear condensation and fragmentation at 10 uM after 24 hrs using Hoechst stain by fluorescence microscopy; format: functional, cell-based; in short: as §2
[12] = tested on: U-937; experiment: Induction of apoptosis in human U937 cells assessed as nuclear condensation and fragmentation at 10 uM after 24 hrs using Hoechst stain by fluorescence microscopy; format: functional, cell-based; in short: as §2
[13] = tested on: HL-60; experiment: Induction of apoptosis in human HL60 cells assessed as DNA ladder formation at 10 uM after 24 hrs by agarose gel electrophoresis; format: functional, cell-based
[14] = tested on: K562; experiment: Induction of apoptosis in human K562 cells assessed as DNA ladder formation at 10 uM after 24 hrs by agarose gel electrophoresis; format: functional, cell-based
[15] = tested on: NB-4; experiment: Induction of apoptosis in human NB4 cells assessed as DNA ladder formation at 10 uM after 24 hrs by agarose gel electrophoresis; format: functional, cell-based
[16] = tested on: U-937; experiment: Induction of apoptosis in human U937 cells assessed as DNA ladder formation at 10 uM after 24 hrs by agarose gel electrophoresis; format: functional, cell-based
[17] = tested on: HL-60; experiment: Induction of apoptosis in human HL60 cells assessed as caspase 3 activation at 10 uM by Western blot; format: functional, cell-based
In short: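 HL60 treated with 10 µM over a time course. Lysis was in Tris pH 7.4/NP-40/deoxycholate/SDS buffer with protease inhibitors, 30 min on ice. 10 µg protein was run on a 5–20% SDS gradient gel and blotted to PVDF. The blot was probed overnight at 4 °C with rabbit anti-caspase-3, then HRP anti-rabbit, and detected by ECL. Pro (32 kD) and active (19/17 kD) forms were read.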

Work on `CC(C)=CCc1c(O)cc2oc3cc(O)c(O)c(CC=C(C)C)c3c(=O)c2c1O` yielded an IC50 [1] of 6.1 µM.
Compound `COc1cc2oc3ccc(O)cc3c(=O)c2c(O)c1CC=C(C)C` has an IC50 [1] of 23.6 µM.
`COc1cc2oc3cc(O)c(OC)c(CC=C(C)C)c3c(=O)c2c(O)c1CC=C(C)C` gave an IC50 [1] of 7.6 µM.
Work on `CC(C)=CCC/C(C)=C/Cc1c(O)cc2oc3c(O)cccc3c(=O)c2c1O` [MANGOSTINONE] yielded an IC50 [1] of 19 µM.
In the case of `COc1c(O)cc2oc3cc(O)c(CC=C(C)C)c(O)c3c(=O)c2c1CC=C(C)C` [MANGOSTIN], the IC50 [1] is reported as 6.8 µM, the Activity [2] is reported as “Active” and the Activity [3] is reported as “Active”. The Activity [4] was “Active”, the Activity [5] was “Active” and the Activity [6] was “Active”. For the same compound, the Activity [7] was “Active”, the Activity [8] was “Non-toxic” and the Activity [9] was “Active”. The Activity [10] was “Active”, the Activity [11] was “Active” and the Activity [12] was “Active”. The Activity [13] was “Active”, the Activity [14] was “Active” and the Activity [15] was “Active”. The Activity [16] was “Active” and the Activity [17] was “Active”.
Compound `CC(C)=CCc1c(O)cc2oc3c(CC=C(C)C)c(O)c(O)c(CC=C(C)C)c3c(=O)c2c1O` [GARCINONE E] has an IC50 [1] of 15 µM.
